This passage reports selectivity ratio and IC50 results from ChEMBL document CHEMBL3352271, “Antitrypanosomal quinoline alkaloids from the roots of Waltheria indica” (J Nat Prod, 2014).

Series [1] can be described thus: Selectivity index, ratio of IC50 against rat L6 cells to IC50 against Trypanosoma cruzi Tuluhaen C2C4. The class given is toxicity, cell-based. The conditions noted are these: read-out: Ratio IC50. In short, it runs like this: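 Selectivity index calculated as the IC50 for L6 cytotoxicity divided by the IC50 for antitrypanosomal activity against T. cruzi amastigotes (Tulahuen C4).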

A further series relates to Trypanosoma cruzi. The experiment in a line: Antitrypanosomal activity against LacZ expressing Trypanosoma cruzi Tuluhaen C2C4 amastigotes. The class given is functional, organism-based.
Series [2] has as its system Trypanosoma brucei rhodesiense. Kind of series: Antitrypanosomal activity against Trypanosoma brucei rhodesiense STIB900 trypomastigote forms. The format is functional, organism-based.
A further series deals with L6. The experiment in a line: Cytotoxicity against rat L6 cells. The format is cell-based.
Series [3] relates to Trypanosoma brucei brucei. The experiment in a line: Antitrypanosomal activity against Trypanosoma brucei brucei NYSM bloodstream forms incubated for 46 hrs by alamar blue assay. The class given is functional, organism-based. The gist of the method:
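Bloodstream parasites grown in HMI-9 medium with 10% FCS, wild type. Plated at a final density of 0.5 × 10^5 cells/mL with compound dilutions for 46 h, then AlamarBlue added for 2 more h. Fluorescence read at excitation 530 nm, emission 584 nm. IC50 from nonlinear sigmoidal dose–response fit; triplicate runs, reported ± SD.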
A general note: Alamar Blue is a resazurin reagent that responds to reducing activity.

Take `CCCCCCCC[C@H]1CCCc2c1c(=O)c(OC)c(C)n2OC`: the selectivity ratio in series [1] worked out at 1.9. Moreover, the IC50 was 0.1 µM in the series on Trypanosoma cruzi, 53.3 µM in series [2], 0.19 µM in the series with L6 and more than 100 µM in series [3].
The corresponding values for `CCCCCCCC[C@@H]1CCCc2[nH]c(C)c(OC)c(=O)c21` are 1.5, 0.49 µM, 32.6 µM, 0.75 µM and more than 100 µM.
The corresponding values for `CCCCCCCC[C@H]1CC[C@@H](OC)c2[nH]c(C)c(OC)c(=O)c21` are 4, 0.23 µM, 38.5 µM, 0.91 µM and 80.3 µM.
On to `CCCCCCCCc1ccc(OC)c2[nH]c(C)c(OC)c(=O)c12`, for which the selectivity ratio in series [1] was 22.7. The IC50 in the series on Trypanosoma cruzi was determined as 1.1 µM; in series [2], 38.6 µM; in the series with L6, 25.7 µM; in series [3], 31 µM.
The like results for `COc1c(C)n(OC)c2c(c1=O)[C@@H](CCCCCc1ccccc1)CCC2` were, in that order, 33.8, 0.02 µM, 30.4 µM, 0.64 µM and 24.1 µM.
Consider `COc1c(C)n(OC)c2c(c1=O)[C@@H](CCCCCc1ccccc1)CC[C@H]2OC`, for which the selectivity ratio in series [1] was determined as 6.5. Moreover, the IC50 in the series on Trypanosoma cruzi was 0.04 µM; in series [2], 35.9 µM; with L6 it was 0.26 µM.
Regarding `CCCCCCCC[C@@H]1CCCc2c1c(=O)c(OC)c(CO)n2OC`, in series [1], the selectivity ratio stood at 10.1. Moreover, the IC50 with Trypanosoma cruzi was 2.2 µM; in series [2] it was 87.9 µM; with L6, 22.1 µM; in series [3], more than 100 µM.
The like results for `CCCCCCCC[C@H]1CC[C@@H](OC)c2c1c(=O)c(OC)c(C)n2OC` were, in that order, 1.8, 0.04 µM, 45.8 µM, 0.07 µM and more than 100 µM.
With `COc1c(OC)c(C)[n+]([O-])c2c1[C@H](CCCCCc1ccccc1)CCC2`, the selectivity ratio in series [1] stood at 13.5. Further, the values for the IC50 (in the series on Trypanosoma cruzi; in series [2]; in the series on L6) were 3.1 µM, 55.7 µM and 41.1 µM, respectively.
For the compound `CCCCCCCC[C@H]1CCC(=O)c2[nH]c(C)c(OC)c(=O)c21`, the selectivity ratio in series [1] was 1080. Besides, the concentration for half-maximal inhibition (IC50) in the series on Trypanosoma cruzi is 0.17 µM; in series [2] it was 14.3 µM; with L6, 184 µM; in series [3], more than 100 µM.
As to `O=C(Cn1ccnc1[N+](=O)[O-])NCc1ccccc1` [BENZNIDAZOLE], the IC50 with Trypanosoma cruzi was found to be 2.9 µM.
`Cc1ccc(C(=O)Nc2ccc(S(=O)(=O)O)c3cc(S(=O)(=O)O)cc(S(=O)(=O)O)c23)cc1NC(=O)c1cccc(NC(=O)Nc2cccc(C(=O)Nc3cc(C(=O)Nc4ccc(S(=O)(=O)O)c5cc(S(=O)(=O)O)cc(S(=O)(=O)O)c45)ccc3C)c2)c1` [SURAMIN]: the IC50 in series [3] was found to be 0.31 µM.

In general, IC50 refers to the concentration that inhibits the measured activity by half. Higher therefore signals weaker potency.
